Results reported in ChEMBL document CHEMBL3045066, “Synthesis, structure-activity relationships (SAR) and in silico studies of coumarin derivatives with antifungal activity” (2013).
In brackets after ≈: the same amount, converted by molar mass.

How the values were obtained:
Assay type in all cases: functional
[1] = system: Aspergillus fumigatus; test: Antifungal activity against Aspergillus fumigatus ATCC 46913 after 72 hr by broth microdilution method; conditions: ATCC 46913, 72 h
Summary of the method: (§1)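 Molds were grown 7 days on SDA at 25–28 °C, and conidia were harvested in sterile 0.85% NaCl. Conidia were counted by hemocytometer and adjusted to about 5 × 10^6 conidia/mL. Microdilution used Sabouraud broth in 96-well plates with compound at 2048 to 8 μg/mL and about 2.5 × 10^5 conidia/mL per well. Plates were incubated at 25–28 °C for 72 h, with readings confirmed at 7 days. Amphotericin B was the reference.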

[2] = system: Aspergillus flavus; test: Antifungal activity against Aspergillus flavus ATCC 16013 after 72 hr by broth microdilution method; conditions: ATCC 16013, 72 h; summary of the method: as §1
[3] = system: Aspergillus flavus; test: Antifungal activity against Aspergillus flavus LM 26 after 72 hr by broth microdilution method; conditions: LM 26, 72 h; summary of the method: as §1
[4] = system: Aspergillus fumigatus; test: Antifungal activity against Aspergillus fumigatus ATCC 40640 after 72 hr by broth microdilution method; conditions: ATCC 40640, 72 h; summary of the method: as §1
[5] = system: Aspergillus fumigatus; test: Antifungal activity against Aspergillus fumigatus ATCC 16913 after 72 hr by broth microdilution method; conditions: for MIC: Aspergillus fumigatus, ATCC 16913, 72 h; summary of the method: as §1
[6] = system: Aspergillus flavus; test: Antifungal activity against Aspergillus flavus LM 247 after 72 hr by broth microdilution method; conditions: LM 247, 72 h; summary of the method: as §1
[7] = system: Aspergillus fumigatus; test: Antifungal activity against Aspergillus fumigatus IPP 210 after 72 hr by broth microdilution method; conditions: IPP 210, 72 h; summary of the method: as §1
[8] = system: Aspergillus flavus; test: Antifungal activity against Aspergillus flavus LM 210 after 72 hr by broth microdilution method; conditions: LM 210, 72 h; summary of the method: as §1

SMILES	MIC [1]	MIC [2]	MIC [3]	MIC [4]	log(1/MIC) [5]	MIC [5]	MIC [6]	MIC [7]	MIC [8]
CC(C)=CCC/C(C)=C/COc1ccc2oc(=O)ccc2c1	≥ 2050 µg/mL	≥ 2050 µg/mL	≥ 2050 µg/mL	≥ 2050 µg/mL	2.16	≥ 2050 µg/mL	≥ 2050 µg/mL	≥ 2050 µg/mL	≥ 2050 µg/mL
COc1cc2ccc(=O)oc2cc1O [SCOPOLETIN]	≥ 2050 µg/mL	≥ 2050 µg/mL	≥ 2050 µg/mL	≥ 2050 µg/mL	1.97	≥ 2050 µg/mL	≥ 2050 µg/mL	≥ 2050 µg/mL	≥ 2050 µg/mL
O=c1ccc2cc(O)c(O)cc2o1 [ESCULETIN]	≥ 2050 µg/mL	≥ 2050 µg/mL	≥ 2050 µg/mL	≥ 2050 µg/mL	1.93	≥ 2050 µg/mL	≥ 2050 µg/mL	≥ 2050 µg/mL	≥ 2050 µg/mL
O=c1ccc2ccccc2o1 [COUMARIN]	1020 µg/mL (≈ 7010 µM)	1020 µg/mL (≈ 7010 µM)	1020 µg/mL (≈ 7010 µM)	1020 µg/mL (≈ 7010 µM)	2.15	1020 µg/mL (≈ 7010 µM)	1020 µg/mL (≈ 7010 µM)	1020 µg/mL (≈ 7010 µM)	1020 µg/mL (≈ 7010 µM)
C[C@@H]1[C@H](O)[C@@H](C)/C=C/C=C/C=C/C=C/C=C/C=C/C=C/[C@H](O[C@@H]2O[C@H](C)[C@@H](O)[C@H](N)[C@@H]2O)C[C@@H]2O[C@](O)(C[C@@H](O)C[C@@H](O)[C@H](O)CC[C@@H](O)C[C@@H](O)CC(=O)O[C@H]1C)C[C@H](O)[C@H]2C(=O)O [AMPHOTERICIN B]	2 µg/mL (≈ 2.16 µM)	2 µg/mL (≈ 2.16 µM)	512 µg/mL (≈ 554 µM)	2 µg/mL (≈ 2.16 µM)	–	2 µg/mL (≈ 2.16 µM)	8 µg/mL (≈ 8.66 µM)	2 µg/mL (≈ 2.16 µM)	2 µg/mL (≈ 2.16 µM)
O=c1oc2ccccc2cc1O [3-HYDROXYCOUMARIN]	64 µg/mL (≈ 395 µM)	128 µg/mL (≈ 789 µM)	128 µg/mL (≈ 789 µM)	64 µg/mL (≈ 395 µM)	3.4	64 µg/mL (≈ 395 µM)	128 µg/mL (≈ 789 µM)	64 µg/mL (≈ 395 µM)	128 µg/mL (≈ 789 µM)
CC(C)=CCC/C(C)=C/COc1ccc2ccc(=O)oc2c1 [AURAPTENE]	≥ 2050 µg/mL	≥ 2050 µg/mL	≥ 2050 µg/mL	≥ 2050 µg/mL	2.16	≥ 2050 µg/mL	≥ 2050 µg/mL	≥ 2050 µg/mL	≥ 2050 µg/mL
C=CCOc1ccc2oc(=O)ccc2c1	≥ 2050 µg/mL	≥ 2050 µg/mL	≥ 2050 µg/mL	≥ 2050 µg/mL	1.99	≥ 2050 µg/mL	≥ 2050 µg/mL	≥ 2050 µg/mL	≥ 2050 µg/mL
O=c1cc(O)c2ccccc2o1 [4-HYDROXYCOUMARINS]	≥ 2050 µg/mL	≥ 2050 µg/mL	≥ 2050 µg/mL	≥ 2050 µg/mL	1.89	≥ 2050 µg/mL	≥ 2050 µg/mL	≥ 2050 µg/mL	≥ 2050 µg/mL
CC(=O)Oc1ccc2oc(=O)ccc2c1	256 µg/mL (≈ 1250 µM)	256 µg/mL (≈ 1250 µM)	256 µg/mL (≈ 1250 µM)	256 µg/mL (≈ 1250 µM)	2.89	256 µg/mL (≈ 1250 µM)	256 µg/mL (≈ 1250 µM)	256 µg/mL (≈ 1250 µM)	256 µg/mL (≈ 1250 µM)
O=c1ccc2cc(O)ccc2o1 [6-HYDROXYCOUMARIN]	≥ 2050 µg/mL	≥ 2050 µg/mL	≥ 2050 µg/mL	≥ 2050 µg/mL	1.89	≥ 2050 µg/mL	≥ 2050 µg/mL	≥ 2050 µg/mL	≥ 2050 µg/mL
O=c1ccc2c([N+](=O)[O-])c(O)c([N+](=O)[O-])cc2o1	512 µg/mL (≈ 2030 µM)	512 µg/mL (≈ 2030 µM)	512 µg/mL (≈ 2030 µM)	512 µg/mL (≈ 2030 µM)	2.69	512 µg/mL (≈ 2030 µM)	512 µg/mL (≈ 2030 µM)	512 µg/mL (≈ 2030 µM)	512 µg/mL (≈ 2030 µM)
O=C(O)c1cc2ccccc2oc1=O [COUMARIN-3-CARBOXYLIC ACID]	1020 µg/mL (≈ 5390 µM)	1020 µg/mL (≈ 5390 µM)	1020 µg/mL (≈ 5390 µM)	1020 µg/mL (≈ 5390 µM)	2.26	1020 µg/mL (≈ 5390 µM)	≥ 2050 µg/mL	1020 µg/mL (≈ 5390 µM)	1020 µg/mL (≈ 5390 µM)
CC(=O)Oc1ccc2ccc(=O)oc2c1 [7-ACETOXYCOUMARIN]	64 µg/mL (≈ 313 µM)	64 µg/mL (≈ 313 µM)	64 µg/mL (≈ 313 µM)	64 µg/mL (≈ 313 µM)	3.5	64 µg/mL (≈ 313 µM)	128 µg/mL (≈ 627 µM)	64 µg/mL (≈ 313 µM)	64 µg/mL (≈ 313 µM)
CC(C)=CCOc1ccc2oc(=O)ccc2c1	≥ 2050 µg/mL	≥ 2050 µg/mL	≥ 2050 µg/mL	≥ 2050 µg/mL	2.05	≥ 2050 µg/mL	≥ 2050 µg/mL	≥ 2050 µg/mL	≥ 2050 µg/mL
CC(=O)Oc1cc(=O)oc2ccccc12	16 µg/mL (≈ 78.4 µM)	16 µg/mL (≈ 78.4 µM)	16 µg/mL (≈ 78.4 µM)	16 µg/mL (≈ 78.4 µM)	4.1	16 µg/mL (≈ 78.4 µM)	16 µg/mL (≈ 78.4 µM)	16 µg/mL (≈ 78.4 µM)	16 µg/mL (≈ 78.4 µM)
O=c1ccc2cc([N+](=O)[O-])c(O)cc2o1	16 µg/mL (≈ 77.2 µM)	16 µg/mL (≈ 77.2 µM)	16 µg/mL (≈ 77.2 µM)	16 µg/mL (≈ 77.2 µM)	4.11	16 µg/mL (≈ 77.2 µM)	16 µg/mL (≈ 77.2 µM)	16 µg/mL (≈ 77.2 µM)	16 µg/mL (≈ 77.2 µM)
C=CCOc1cc(=O)oc2ccccc12	32 µg/mL (≈ 158 µM)	32 µg/mL (≈ 158 µM)	64 µg/mL (≈ 317 µM)	32 µg/mL (≈ 158 µM)	3.8	32 µg/mL (≈ 158 µM)	1020 µg/mL (≈ 5060 µM)	64 µg/mL (≈ 317 µM)	32 µg/mL (≈ 158 µM)
COc1cc2ccc(=O)oc2c(O)c1O [FRAXETIN]	≥ 2050 µg/mL	≥ 2050 µg/mL	≥ 2050 µg/mL	≥ 2050 µg/mL	2	≥ 2050 µg/mL	≥ 2050 µg/mL	≥ 2050 µg/mL	≥ 2050 µg/mL
CCOC(=O)COc1ccc2ccc(=O)oc2c1	512 µg/mL (≈ 2060 µM)	512 µg/mL (≈ 2060 µM)	512 µg/mL (≈ 2060 µM)	512 µg/mL (≈ 2060 µM)	2.68	512 µg/mL (≈ 2060 µM)	512 µg/mL (≈ 2060 µM)	512 µg/mL (≈ 2060 µM)	512 µg/mL (≈ 2060 µM)
CC(C)=CCOc1ccc2ccc(=O)oc2c1 [7-PRENYLOXYCOUMARIN]	128 µg/mL (≈ 556 µM)	1020 µg/mL (≈ 4450 µM)	1020 µg/mL (≈ 4450 µM)	128 µg/mL (≈ 556 µM)	3.25	128 µg/mL (≈ 556 µM)	1020 µg/mL (≈ 4450 µM)	128 µg/mL (≈ 556 µM)	1020 µg/mL (≈ 4450 µM)
C=CCOc1ccc2ccc(=O)oc2c1 [7-ALLYLOXYCOUMARIN]	64 µg/mL (≈ 317 µM)	64 µg/mL (≈ 317 µM)	64 µg/mL (≈ 317 µM)	64 µg/mL (≈ 317 µM)	3.49	64 µg/mL (≈ 317 µM)	256 µg/mL (≈ 1270 µM)	64 µg/mL (≈ 317 µM)	64 µg/mL (≈ 317 µM)
O=c1oc2ccccc2c(O)c1[N+](=O)[O-]	1020 µg/mL (≈ 4940 µM)	1020 µg/mL (≈ 4940 µM)	1020 µg/mL (≈ 4940 µM)	1020 µg/mL (≈ 4940 µM)	2.3	1020 µg/mL (≈ 4940 µM)	1020 µg/mL (≈ 4940 µM)	1020 µg/mL (≈ 4940 µM)	1020 µg/mL (≈ 4940 µM)
